Test results taken from ChEMBL document CHEMBL5532737, “Lead Identification of Novel Naphthyridine Derivatives as Potent SOS1 Inhibitors” (ACS Med Chem Lett, 2024).
pIC50: −log10 of the molar value. Activity calls are given as the source filed them. No cut-off for these calls is given here.

Columns and labels:
[1] = Oral bioavailability in ICR mouse at 5 mg/kg measured upto 24 hrs by LCMS analysis; format: ADME, organism-based; conditions: in vivo
Method in brief: (§1)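 Mice were dosed once orally at 5 mg/kg or intravenously at 1 mg/kg, both in solution in 5% DMSO + 95% (20% HP-β-CD). Cmax is the highest observed plasma concentration, AUC the area under the plasma concentration–time curve, and F the bioavailability. CL is reported as elimination rate and t1/2 as elimination half-life.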

[2] = biological target: SOS1-KRAS (Homo sapiens, UniProt Q07889); test: Inhibition of SOS1/KRAS G12C mutant (unknown origin) protein-protein interaction incubated for 2 hrs by HTRF analysis; format: protein-complex assay
SOS1-KRAS, sequence (Q07889 whole entry, looked up, stated change not applied): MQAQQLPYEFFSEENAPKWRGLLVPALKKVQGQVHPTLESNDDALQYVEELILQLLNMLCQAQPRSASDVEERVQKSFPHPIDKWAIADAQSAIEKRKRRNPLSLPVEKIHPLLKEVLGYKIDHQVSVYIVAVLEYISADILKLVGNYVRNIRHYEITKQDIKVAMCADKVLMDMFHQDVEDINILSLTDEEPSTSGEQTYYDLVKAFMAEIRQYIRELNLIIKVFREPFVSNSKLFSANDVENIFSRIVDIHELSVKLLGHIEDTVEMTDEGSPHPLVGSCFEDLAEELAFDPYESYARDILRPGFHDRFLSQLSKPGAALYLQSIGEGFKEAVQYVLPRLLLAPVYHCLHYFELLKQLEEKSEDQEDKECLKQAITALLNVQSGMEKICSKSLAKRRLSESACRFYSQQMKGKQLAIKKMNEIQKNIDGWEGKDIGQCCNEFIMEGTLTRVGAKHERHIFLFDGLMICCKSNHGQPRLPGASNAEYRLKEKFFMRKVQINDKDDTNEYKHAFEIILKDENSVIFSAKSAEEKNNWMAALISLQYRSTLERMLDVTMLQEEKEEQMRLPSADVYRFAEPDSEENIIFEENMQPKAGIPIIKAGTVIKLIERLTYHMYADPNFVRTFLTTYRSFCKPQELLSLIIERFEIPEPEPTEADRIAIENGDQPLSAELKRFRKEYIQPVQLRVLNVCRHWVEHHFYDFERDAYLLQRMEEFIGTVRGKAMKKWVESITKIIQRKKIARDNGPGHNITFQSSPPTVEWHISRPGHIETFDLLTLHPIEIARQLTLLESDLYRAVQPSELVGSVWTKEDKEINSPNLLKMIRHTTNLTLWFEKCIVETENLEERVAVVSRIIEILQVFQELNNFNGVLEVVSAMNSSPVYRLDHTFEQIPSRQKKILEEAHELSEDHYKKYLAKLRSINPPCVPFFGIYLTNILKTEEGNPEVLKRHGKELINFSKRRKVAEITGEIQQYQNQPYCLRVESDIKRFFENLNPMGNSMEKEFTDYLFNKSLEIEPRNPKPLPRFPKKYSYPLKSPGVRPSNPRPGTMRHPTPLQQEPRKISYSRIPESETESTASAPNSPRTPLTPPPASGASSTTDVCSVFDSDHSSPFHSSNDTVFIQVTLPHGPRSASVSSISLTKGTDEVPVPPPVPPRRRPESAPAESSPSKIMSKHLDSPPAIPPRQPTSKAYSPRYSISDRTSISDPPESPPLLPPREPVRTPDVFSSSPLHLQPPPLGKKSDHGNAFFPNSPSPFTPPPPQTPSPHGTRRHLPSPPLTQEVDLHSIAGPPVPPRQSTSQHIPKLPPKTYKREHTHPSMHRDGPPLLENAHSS

[3] = Elimination half life in ICR mouse at 1 mg/kg, iv measured upto 24 hrs by LCMS analysis; format: ADME, organism-based; conditions: in vivo, read-out: beta t1/2 (converted); method in brief: as §1
[4] = AUC in ICR mouse at 5 mg/kg, po measured upto 24 hrs by LCMS analysis; format: ADME, organism-based; conditions: in vivo; method in brief: as §1
[5] = Clearance in ICR mouse at 1 mg/kg, iv measured upto 24 hrs by LCMS analysis; format: ADME, organism-based; conditions: in vivo; method in brief: as §1
[6] = Inhibition of ERK phosphorylation in human PC-9 cells incubated for 1 hr by HTRF analysis; format: cell-based; conditions: PC-9, 1 h
[7] = Cmax in ICR mouse at 5 mg/kg, po measured upto 24 hrs by LCMS analysis; format: ADME, organism-based; conditions: in vivo; method in brief: as §1
[8] = tested on: NCI-H358; test: Antitumor activity against human NCI-H358 cells harboring KRAS G12C mutant xenografted in BALB/c mouse assessed as tumor growth inhibition at 50 mg/kg, po measured after 28 days; format: functional; conditions: NCI-H358, 672 h, time 28 day, read-out: TGI
Method in brief: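 Subcutaneous NCI-H358 (KRAS G12C) xenograft mice given the drug orally. Efficacy is expressed as tumour growth inhibition (TGI), shown as mean ± SEM and compared with the vehicle group on day 28 (P < 0.05). Tumour p-ERK and plasma drug levels were measured 2 and 24 h after treatment.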

[9] = tested on: NCI-H358; test: Antitumor activity against human NCI-H358 cells harboring KRAS G12C mutant xenografted in BALB/c mouse assessed as reduction in ERK phosphorylation at 50 mg/kg, po measured for 2 to 24 hrs; format: functional, organism-based; conditions: time 2-24 hrs
Method in brief: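 Tumor samples from NCI-H358 xenograft mice were assayed for p-ERK levels at 2 and 24 h after drug treatment. Plasma drug concentrations were measured at the same time points. Data are given as mean ± SEM.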

[10] = biological target: T1, Cytochrome P450 1A2 (Homo sapiens, UniProt P05177); test: Inhibition of CYP1A2 in human liver microsomes incubated for 5 mins by LC-MS/MS analysis; format: ADME, Microsome
T1 sequence (P05177 whole entry): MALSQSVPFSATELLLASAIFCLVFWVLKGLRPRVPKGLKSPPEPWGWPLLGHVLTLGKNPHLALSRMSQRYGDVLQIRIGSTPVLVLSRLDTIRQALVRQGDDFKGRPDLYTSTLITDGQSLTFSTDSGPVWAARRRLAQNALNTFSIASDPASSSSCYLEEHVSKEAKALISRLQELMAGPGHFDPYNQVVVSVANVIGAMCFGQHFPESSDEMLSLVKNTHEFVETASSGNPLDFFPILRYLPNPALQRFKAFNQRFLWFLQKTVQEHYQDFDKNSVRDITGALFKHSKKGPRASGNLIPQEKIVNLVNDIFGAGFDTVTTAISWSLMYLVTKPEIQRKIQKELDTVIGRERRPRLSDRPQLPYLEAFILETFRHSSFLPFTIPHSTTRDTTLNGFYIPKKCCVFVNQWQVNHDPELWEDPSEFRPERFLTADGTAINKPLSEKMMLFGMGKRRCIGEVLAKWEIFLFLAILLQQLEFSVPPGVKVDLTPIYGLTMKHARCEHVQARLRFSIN

[11] = biological target: Cytochrome P450 2C9 (Homo sapiens, UniProt P11712); test: Inhibition of CYP2C9 in human liver microsomes incubated for 5 mins by LC-MS/MS analysis; format: ADME, Microsome
Cytochrome P450 2C9, sequence (P11712 whole entry): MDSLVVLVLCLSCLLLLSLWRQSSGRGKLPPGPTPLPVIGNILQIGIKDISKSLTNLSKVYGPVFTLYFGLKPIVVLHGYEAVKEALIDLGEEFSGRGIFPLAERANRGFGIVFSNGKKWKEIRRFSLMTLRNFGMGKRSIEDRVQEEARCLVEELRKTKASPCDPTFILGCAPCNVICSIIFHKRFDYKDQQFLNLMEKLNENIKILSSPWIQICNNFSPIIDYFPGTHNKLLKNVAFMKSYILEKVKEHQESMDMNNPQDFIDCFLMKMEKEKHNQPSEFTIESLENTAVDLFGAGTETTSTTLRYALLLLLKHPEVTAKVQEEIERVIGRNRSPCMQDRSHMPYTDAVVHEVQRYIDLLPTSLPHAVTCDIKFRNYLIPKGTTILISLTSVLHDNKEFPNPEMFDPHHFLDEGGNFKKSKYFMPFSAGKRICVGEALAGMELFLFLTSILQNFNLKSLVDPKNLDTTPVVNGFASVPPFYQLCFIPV

[12] = biological target: Voltage-gated inwardly rectifying potassium channel KCNH2 (Homo sapiens, UniProt Q12809); test: Inhibition of hERG transfected in HEK293 cells by whole-cell manual patch clamp assay; format: toxicity, cell-based
Voltage-gated inwardly rectifying potassium channel KCNH2, sequence (Q12809 whole entry): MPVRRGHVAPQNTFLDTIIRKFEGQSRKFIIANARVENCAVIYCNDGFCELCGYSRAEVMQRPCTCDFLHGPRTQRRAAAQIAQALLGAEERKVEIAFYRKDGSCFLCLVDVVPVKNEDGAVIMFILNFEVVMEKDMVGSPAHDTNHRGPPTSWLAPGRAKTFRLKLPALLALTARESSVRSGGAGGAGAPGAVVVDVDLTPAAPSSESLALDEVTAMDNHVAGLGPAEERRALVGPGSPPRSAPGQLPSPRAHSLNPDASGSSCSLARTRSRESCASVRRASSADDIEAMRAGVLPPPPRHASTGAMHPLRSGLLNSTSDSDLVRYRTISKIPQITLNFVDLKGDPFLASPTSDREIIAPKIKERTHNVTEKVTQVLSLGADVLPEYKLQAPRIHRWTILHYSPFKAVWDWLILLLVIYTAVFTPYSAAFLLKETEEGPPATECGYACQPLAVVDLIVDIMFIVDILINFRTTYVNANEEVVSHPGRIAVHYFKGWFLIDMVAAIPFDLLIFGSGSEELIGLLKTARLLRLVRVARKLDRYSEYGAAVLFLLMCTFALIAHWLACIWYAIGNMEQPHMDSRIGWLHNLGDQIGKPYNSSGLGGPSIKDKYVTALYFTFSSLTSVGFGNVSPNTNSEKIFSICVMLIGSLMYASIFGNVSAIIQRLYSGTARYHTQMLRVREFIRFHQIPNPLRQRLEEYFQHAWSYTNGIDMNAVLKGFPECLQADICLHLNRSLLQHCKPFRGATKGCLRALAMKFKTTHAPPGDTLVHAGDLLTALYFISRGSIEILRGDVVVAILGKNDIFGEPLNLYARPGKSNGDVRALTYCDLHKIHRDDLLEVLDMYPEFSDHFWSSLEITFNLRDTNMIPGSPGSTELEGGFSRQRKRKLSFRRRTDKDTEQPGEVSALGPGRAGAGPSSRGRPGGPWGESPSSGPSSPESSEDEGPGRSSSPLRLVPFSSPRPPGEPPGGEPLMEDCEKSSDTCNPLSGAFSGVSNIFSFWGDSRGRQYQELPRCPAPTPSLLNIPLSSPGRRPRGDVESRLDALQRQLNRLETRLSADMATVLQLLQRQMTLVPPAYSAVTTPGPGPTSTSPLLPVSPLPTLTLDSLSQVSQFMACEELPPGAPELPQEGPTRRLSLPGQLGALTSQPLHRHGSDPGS

[13] = Plasma protein binding in mouse assessed as unbound fraction incubated for 4 hrs by LC-MS/MS analysis; format: ADME, cell-free
[14] = Drug concentration in mouse plasma at 50 mg/kg, po measured for 8 hrs; format: ADME, organism-based; conditions: in vivo
Method in brief: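 Mice received a single 50 mg/kg dose, and the unbound drug concentration in plasma was followed over time.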

[15] = biological target: Cytochrome P450 2D6 (Homo sapiens, UniProt P10635); test: Inhibition of CYP2D6 in human liver microsomes incubated for 5 mins by LC-MS/MS analysis; format: ADME, Microsome
Cytochrome P450 2D6, sequence (P10635 whole entry): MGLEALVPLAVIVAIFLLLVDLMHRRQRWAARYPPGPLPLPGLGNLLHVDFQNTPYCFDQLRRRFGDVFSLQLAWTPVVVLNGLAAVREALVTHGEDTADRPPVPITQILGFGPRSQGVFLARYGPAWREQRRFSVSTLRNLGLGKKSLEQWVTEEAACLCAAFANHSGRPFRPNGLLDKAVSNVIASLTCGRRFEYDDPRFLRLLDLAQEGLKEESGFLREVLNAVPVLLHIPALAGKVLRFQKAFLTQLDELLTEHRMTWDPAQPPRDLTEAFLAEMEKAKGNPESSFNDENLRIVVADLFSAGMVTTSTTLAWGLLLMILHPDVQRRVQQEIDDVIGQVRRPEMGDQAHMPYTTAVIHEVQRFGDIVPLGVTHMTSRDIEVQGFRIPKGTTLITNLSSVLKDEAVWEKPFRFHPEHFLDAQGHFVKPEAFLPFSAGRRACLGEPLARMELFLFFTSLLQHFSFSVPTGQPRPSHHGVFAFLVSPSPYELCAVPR

[16] = biological target: Cytochrome P450 3A4 (Homo sapiens, UniProt P08684); test: Inhibition of CYP3A4 in human liver microsomes incubated for 5 mins by LC-MS/MS analysis; format: ADME, Microsome
Cytochrome P450 3A4, sequence (P08684 whole entry): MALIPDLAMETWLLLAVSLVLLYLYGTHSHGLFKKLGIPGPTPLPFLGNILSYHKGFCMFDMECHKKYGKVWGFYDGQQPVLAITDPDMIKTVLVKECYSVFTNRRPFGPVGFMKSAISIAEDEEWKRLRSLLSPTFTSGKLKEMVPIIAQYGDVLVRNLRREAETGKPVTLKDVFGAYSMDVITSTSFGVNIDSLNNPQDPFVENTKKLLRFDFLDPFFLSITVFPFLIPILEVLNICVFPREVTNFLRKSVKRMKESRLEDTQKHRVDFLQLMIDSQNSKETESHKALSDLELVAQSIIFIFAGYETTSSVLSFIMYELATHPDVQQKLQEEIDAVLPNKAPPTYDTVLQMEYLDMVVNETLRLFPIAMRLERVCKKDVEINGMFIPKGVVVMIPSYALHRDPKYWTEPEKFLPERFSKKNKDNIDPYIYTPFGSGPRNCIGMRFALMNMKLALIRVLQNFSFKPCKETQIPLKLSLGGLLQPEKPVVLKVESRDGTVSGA

[17] = biological target: Cytochrome P450 2C19 (Homo sapiens, UniProt P33261); test: Inhibition of CYP2C19 in human liver microsomes incubated for 5 mins by LC-MS/MS analysis; format: ADME, Microsome
Cytochrome P450 2C19, sequence (P33261 whole entry): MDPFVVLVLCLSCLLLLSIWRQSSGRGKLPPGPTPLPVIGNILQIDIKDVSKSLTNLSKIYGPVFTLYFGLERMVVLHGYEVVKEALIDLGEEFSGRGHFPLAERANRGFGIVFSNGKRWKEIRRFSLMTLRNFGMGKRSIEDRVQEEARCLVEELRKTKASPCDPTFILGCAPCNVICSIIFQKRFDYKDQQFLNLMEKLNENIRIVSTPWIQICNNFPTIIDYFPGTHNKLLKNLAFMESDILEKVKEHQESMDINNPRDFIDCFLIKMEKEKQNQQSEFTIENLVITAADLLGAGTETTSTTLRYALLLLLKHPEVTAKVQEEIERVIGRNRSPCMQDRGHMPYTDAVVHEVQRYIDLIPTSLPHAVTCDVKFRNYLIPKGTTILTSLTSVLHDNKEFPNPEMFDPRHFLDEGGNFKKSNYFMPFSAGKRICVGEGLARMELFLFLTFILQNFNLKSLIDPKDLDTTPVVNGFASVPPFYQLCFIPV

[18] = Plasma protein binding in rat assessed as unbound fraction incubated for 4 hrs by LC-MS/MS analysis; format: ADME, cell-free
[19] = Plasma protein binding in dog assessed as unbound fraction incubated for 4 hrs by LC-MS/MS analysis; format: ADME, cell-free, Canis lupus familiaris
[20] = Plasma protein binding in human assessed as unbound fraction incubated for 4 hrs by LC-MS/MS analysis; format: ADME, cell-free
[21] = tested on: NCI-H358; test: Antiproliferative activity against human NCI-H358 cells harboring KRAS G12C mutant assessed as inhibition of cell proliferation incubated for 5 days by celltiter-glo 3D assay; format: functional, cell-based; conditions: NCI-H358, 120 h
[22] = Toxicity against BALB/c mouse xenografted with human NCI-H358 cells harboring KRAS G12C mutant assessed as body weight loss at 50 mg/kg, po measured after 28 days; format: organism-based; conditions: in vivo, 672 h, time 28 day
[23] = tested on: NCI-H358; test: Antitumor activity against human NCI-H358 cells harboring KRAS G12C mutant xenografted in BALB/c mouse assessed as reduction in ERK phosphorylation at 50 mg/kg, po measured after 28 days; format: functional, organism-based; conditions: time 28.0 day

Row | SMILES | pIC50 [2] | pIC50 [6] | further results
1 | C[C@@H](Nc1ccnc2cnc(N3CCS(=O)(=O)CC3)cc12)c1cccc(C(F)F)c1F | 8.28 | 7.25 | bioavailability [1]: 36%; half-life [3]: 1.18 h; AUC at 24 h [4]: 406 ng·h/mL; clearance [5]: 67 mL/min/kg; Cmax [7]: 136 ng/mL
2 | COc1cc2nccc(N[C@H](C)c3cccc(C(F)F)c3F)c2cc1O[C@H]1CCOC1 | 8.17 | 6.67 | 
3 | C[C@@H](Nc1ccnc2cnc(N3CCC(O)CC3)cc12)c1cccc(C(F)F)c1F | 8.07 | 6.81 | 
4 | COc1cc2nccc(N[C@H](C)c3cccc(C(F)F)c3F)c2cc1C1CCN(C(C)=O)CC1 | 7.96 | 5.99 | 
5 | CC(=O)N1CCC(c2cc3c(N[C@H](C)c4cccc(C(F)F)c4F)ccnc3cn2)C1 (some centres undefined) | 7.66 | 6.78 | 
6 | COc1cc2nccc(N[C@H](C)c3cccc(C(F)F)c3F)c2cc1O[C@H]1CCN(C(=O)C2CC2)C1 | 8.00 | 7.04 | 
7 | COc1cc2nccc(N[C@H](C)c3cccc(C(F)F)c3F)c2cc1O[C@H]1CCN(C(C)=O)C1 | 8.42 | 7.35 | bioavailability [1]: 19%; half-life [3]: 0.45 h; AUC at 24 h [4]: 152 ng·h/mL; clearance [5]: 107 mL/min/kg; Cmax [7]: 77 ng/mL
8 | COc1cc2nccc(N[C@H](C)c3cccc(C(F)F)c3F)c2cc1O[C@H]1CCN(C)C1 | 7.82 | 6.53 | 
9 | COc1cc2nccc(N[C@H](C)c3cccc(C(F)F)c3F)c2cc1C1CC1 | 7.64 | 5.97 | 
10 | COc1cc2nccc(N[C@H](C)c3cccc(C(F)F)c3F)c2cc1C1CCNCC1 | 7.85 | 6.10 | 
11 | COc1cc2nccc(N[C@H](C)c3cccc(C(F)F)c3F)c2cc1O[C@H]1CCNC1 | 8.22 | 6.30 | 
12 | CC(=O)N1CCC(c2cc3c(N[C@H](C)c4cccc(C(F)F)c4F)ccnc3cn2)CC1 | 8.01 | 7.11 | bioavailability [1]: 25%; half-life [3]: 0.88 h; AUC at 24 h [4]: 578 ng·h/mL; clearance [5]: 40 mL/min/kg; Cmax [7]: 424 ng/mL
13 | C[C@@H](Nc1ccnc2cnc(N3CCOCC3)cc12)c1cccc(C(F)F)c1F | 8.15 | 6.46 | 
14 | COc1cc2nccc(N[C@H](C)c3cccc(C(F)F)c3F)c2cc1N1CCN(C(C)=O)CC1 | 8.06 | 7.52 | 
15 | C[C@@H](Nc1ccnc2cnc(N3CCN(C)C(=O)C3)cc12)c1cccc(C(F)F)c1F | 8.16 | 6.89 | 
16 | COc1cc2nccc(N[C@H](C)c3cccc(C(F)F)c3F)c2cc1OC | 7.96 | 6.26 | 
17 | CC(=O)N1CCN(c2cc3c(N[C@H](C)c4cccc(C(F)F)c4F)ccnc3cn2)CC1 | 8.24 | 7.27 | inhibition in vivo at 50 mg/kg [8]: 76%; Activity [9]: Active; bioavailability [1]: 81%; pIC50 [10]: 4.76; half-life [3]: 1.53 h; pIC50 [11]: 5.24; pIC50 [12]: 5.61; fraction unbound at 4 h [13]: 0.0675; Drug uptake [14]: Active; pIC50 [15]: 4.95; pIC50 [16]: < 4.30; pIC50 [17]: 5.50; fraction unbound at 4 h [18]: 0.0529; fraction unbound at 4 h [19]: 0.0545; fraction unbound at 4 h [20]: 0.0481; AUC at 24 h [4]: 1950 ng·h/mL; pIC50 [21]: 6.49; clearance [5]: 35 mL/min/kg; Cmax [7]: 714 ng/mL
18 | C[C@@H](Nc1ccnc2cnc(N3CCN(S(C)(=O)=O)CC3)cc12)c1cccc(C(F)F)c1F | 7.89 |  | 
19 | COc1cc2nccc(N[C@H](C)c3cccc(C(F)F)c3F)c2cc1O[C@H]1CCN(C(=O)C2CCOCC2)C1 | 7.89 | 7.14 | 
20 | COc1cc2nccc(N[C@H](C)c3cccc(C(F)F)c3F)c2cc1OC1CCNCC1 | 7.89 | 5.97 | 
21 | COc1cc2nc(C)nc(N[C@H](C)c3cc(N)cc(C(F)(F)F)c3)c2cc1O[C@H]1CCOC1 |  | 6.52 | inhibition in vivo at 50 mg/kg [8]: 49%; Activity [22]: Non-Toxic; Activity [23]: Active; pIC50 [21]: 7.05
22 | C[C@@H](Nc1ccnc2cnc(O[C@H]3CCOC3)cc12)c1cccc(C(F)F)c1F | 7.82 | 6.11 | 
23 | COc1cc2nccc(N[C@H](C)c3cccc(C(F)F)c3F)c2cc1N1CCS(=O)(=O)CC1 | 8.07 | 7.77 | bioavailability [1]: 5%; half-life [3]: 1.75 h; AUC at 24 h [4]: 29 ng·h/mL; clearance [5]: 127 mL/min/kg; Cmax [7]: 10 ng/mL
24 | CC(=O)NC1CCN(c2cc3c(N[C@H](C)c4cccc(C(F)F)c4F)ccnc3cn2)CC1 | 7.92 | 6.31 | 
